Activity calls are given as the source filed them.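 How the source made its calls, unless noted: active means NADPH fluorescence slope more negative than the mean of all samples by about 3 SD, 99.7% confidence; inactive means the rest.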

The nature of experiment [1]: inhibitors of TNFa-induced NFkB p65 translocation, primary screen, imaging, HUVEC, MLSMR starter and 10KST1 sets (AID 438;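 active means inhibition above 20% together with a positive visual image hit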;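 further: compound added about 3h40 before a 20 min TNFalpha stimulation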;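 on inhibition: signal is the nuclear over cytoplasmic p65 intensity ratio per well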). The following applies: HUVEC TNFa-induced p65 nuclear translocation; cell count: measured here: nuclei count (cytotoxicity indicator), at 2.08 µM; inhibition: at 2 µM, stronger effect = higher value, 0% TNFa-plus-vehicle, 100% no-TNFa wells.
The nature of experiment [2]: endothelial E-selectin expression blockers – imaging, HUVEC, immunofluorescence, MLSMR starter and 10KST1 sets, primary screen (AID 487;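 active means visually confirmed hit in the image check and inhibition above 20%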;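 on inhibition: signal is fraction of cell area covered by stained E-selectin grains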;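 on nuclei count: 100% = median nuclei count of all wells on the same plate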). The following applies: HUVEC TNFalpha-induced E-selectin immunofluorescence imaging, at 2 µM; inhibition: stronger effect = higher value; nuclei count: measured here: cell number, toxicity.
Experiment [3] can be described thus: Primary imaging screen for DUSP6 inhibitors that restore phospho-Erk in transfected HeLa cells, chemical complementation (AID 609;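 active means compounds giving at least 50% inhibition in the cell-based MKP-3 phosphatase rescue imaging test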;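 on inhibition: phospho-Erk level distribution per well compared with pooled transfected vehicle control wells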). To be noted: HeLa MKP-3 transfected, phospho-Erk imaging KS statistic, at 10 µM, cells stimulated with TPA for 15 min.
In experiment [4] the target is Dual specificity protein phosphatase 6 (Homo sapiens) (UniProt Q16828). Described as above. To be noted: HeLa MKP-3 transfected, phospho-Erk imaging KS statistic; at 10 µM; stronger effect = higher value; cells stimulated with TPA for 15 min.
Dual specificity protein phosphatase 6 (Homo sapiens), sequence (Q16828 whole entry, looked up): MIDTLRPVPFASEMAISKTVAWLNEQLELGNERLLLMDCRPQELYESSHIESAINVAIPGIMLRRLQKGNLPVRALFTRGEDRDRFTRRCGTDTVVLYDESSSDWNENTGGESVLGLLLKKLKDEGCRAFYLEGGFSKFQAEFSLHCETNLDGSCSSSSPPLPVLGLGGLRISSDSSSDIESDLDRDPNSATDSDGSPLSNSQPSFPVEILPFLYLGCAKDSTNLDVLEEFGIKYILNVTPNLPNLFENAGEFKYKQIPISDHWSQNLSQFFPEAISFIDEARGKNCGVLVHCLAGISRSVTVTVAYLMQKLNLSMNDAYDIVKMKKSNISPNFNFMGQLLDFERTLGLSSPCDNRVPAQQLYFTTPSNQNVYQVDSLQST
Experiment [5] deals with Voltage-gated potassium channel subunit beta-2 (Rattus norvegicus) (UniProt P62483). The experiment can be described thus: inhibitors of rat Kvbeta2 reductase activity – biochemical, NADPH fluorescence, primary screen (AID 622;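 active means fluorescence slope higher than the sample average by over 3 SD, cut at about -0.22 in these data, passing the limit was not always enough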;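 further: slope of raw intensity against log time taken from 70 to 1610 s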). To be noted: recombinant KvBeta, 4-cyanobenzaldehyde reduction, at 10 µM, stronger effect = higher value.
Voltage-gated potassium channel subunit beta-2 (Rattus norvegicus), sequence (P62483 whole entry, looked up): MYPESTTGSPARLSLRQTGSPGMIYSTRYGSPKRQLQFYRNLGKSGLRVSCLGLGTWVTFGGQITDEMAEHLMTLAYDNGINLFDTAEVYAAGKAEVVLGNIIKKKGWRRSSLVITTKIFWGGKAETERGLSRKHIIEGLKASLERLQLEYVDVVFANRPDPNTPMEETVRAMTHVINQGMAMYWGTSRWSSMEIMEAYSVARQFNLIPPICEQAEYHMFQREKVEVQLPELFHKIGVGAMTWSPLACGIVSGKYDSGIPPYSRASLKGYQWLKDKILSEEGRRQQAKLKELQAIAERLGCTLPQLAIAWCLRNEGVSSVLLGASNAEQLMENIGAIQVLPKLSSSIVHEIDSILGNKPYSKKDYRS
Experiment [6] has the same target. The experiment can be described thus: enhancers of rat Kvbeta2 NADPH turnover – biochemical, NADPH fluorescence, primary screen (AID 623).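 Further: fluorescence intensity change per second fitted from 20 to 320 s.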 The following applies: Recombinant KvBeta, NADPH fluorescence decrease slope, 10 min; at 10 µM; stronger effect = lower value.
Experiment [7] deals with Muscarinic acetylcholine receptor M4 (Homo sapiens) (UniProt P08173). Put plainly: M4-linked GIRK flux change, two-sided – cell-based, HEK293 M4/GIRK, thallium flux, BTC-AM, M4 allosteric agonist project, primary screen (AID 625;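 active means fluorescence slope after compound addition differing from the mean of all tested samples at 99.7% confidence, mostly higher but some lower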;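 further: thallium influx through GIRK channels coupled to M4 in HEK293 cells with BTC-AM dye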). The following applies: at 10 µM, actives lie on both sides. In short, it runs like this: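 Assay system: HEK293 cells with M4 receptor and GIRK channels / Controls: carbachol and DMSO controls / Schedule: 1 h dye loading, 2 min kinetic read / Technique: kinetic fluorescence with BTC-AM dye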
Muscarinic acetylcholine receptor M4 (Homo sapiens), sequence (P08173 whole entry, looked up): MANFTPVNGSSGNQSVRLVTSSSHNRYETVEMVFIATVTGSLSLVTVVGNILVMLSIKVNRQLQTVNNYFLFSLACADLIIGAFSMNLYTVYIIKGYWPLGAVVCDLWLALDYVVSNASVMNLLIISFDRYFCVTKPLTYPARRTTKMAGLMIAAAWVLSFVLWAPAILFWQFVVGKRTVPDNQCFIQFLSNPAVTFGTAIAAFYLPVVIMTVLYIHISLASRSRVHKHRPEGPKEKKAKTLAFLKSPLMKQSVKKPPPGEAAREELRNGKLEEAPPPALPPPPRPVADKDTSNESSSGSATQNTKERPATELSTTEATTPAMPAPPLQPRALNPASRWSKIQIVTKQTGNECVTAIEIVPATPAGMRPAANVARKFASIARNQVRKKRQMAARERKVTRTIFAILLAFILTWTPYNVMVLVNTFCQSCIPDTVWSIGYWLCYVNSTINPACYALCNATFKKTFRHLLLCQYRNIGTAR

Experiment [8] in a line: inhibitors of larval lipid processing in zebrafish, primary screen, whole organism, PED6 fluorescence, gall bladder and intestine (AID 686;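 active means a full or partial loss of lipid-probe fluorescence in the fish gall bladder, intestine or both, judged by eye; inactive means no fluorescence loss, or compound toxic to the fish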;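 further: signal comes from phospholipase A2 cleavage of quenched PED6 carried via bile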). The following applies: Zebrafish larvae PED6 lipid processing, fluorescence scoring; screened at 20 µM (by protocol). In short, it runs like this: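 Doses: 20 µM single dose. Test system: live zebrafish larvae aged 5-7 days, whole organism. Quantity: five larvae per well. Measured by: By-eye fluorescence microscopy. Reagent: ingested quenched lipid PED6 at 100 nM. Read-out: visual per-well fluorescence inhibition score. Times: overnight exposure of larvae to compound plus PED6.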

The nature of experiment [9]: loss of swimming-algae plug formation – whole organism, Chlamydomonas reinhardtii, WT vs cilia-less mutant, absorbance, 96-well, primary screen (AID 463189;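 active means inhibition at or above 50% relative to wild type and mutant plate controls; inactive means inhibition below 50%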;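 further: 0% = wild type cc124 cells in DMSO and 100% = ciliumless bld1 mutant cells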). To be noted: Chlamydomonas reinhardtii gravitaxis, OD600 absorbance, 2 days; at 10 µM; stronger effect = higher value.
[10] abbreviates: measured here: cell density z-score.
The mark [11] stands for this setting: measured here: nuclear c-Myc green intensity z-score.
The mark [12] stands for this setting: measured here: nuclear pErk red intensity z-score, stronger effect = higher value.

Broadly, the inhibition is the drop in the measured response relative to a control, in per cent. As to `O=C(c1ccc(-n2cnnn2)cc1)N1CCOCC1`, the cell count in experiment [1] worked out at 670. Further, the inhibition in experiment [1] was -3.5% (inactive); in [2] it was 18.9% (inactive); in experiment [4] it was 4.72% (inactive); in experiment [9], -1.94% (inactive). The molecule further gave a nuclei count in experiment [2] of 171%. Also, the z-score in [3] (setting [10]) is 0.439; in [3] (setting [11]), -0.115; in experiment [3] (setting [12]), 0.866. Also, the results for the fluorescence slope in experiment [5] and in [7] were -0.492 (inactive) and 0.00579 (inactive), respectively. Further, the NADPH fluorescence slope in [6] is -4.1e-05 (inactive). Further, the outcome in experiment [8] was inactive.

For `CC1(C)Cc2nc(NCCN3CCOCC3)c(C#N)cc2CO1`, the cell count in experiment [1] turned out to be 586. The inhibition is -8.3% (inactive) in [1], -133% (inactive) in experiment [2], -0.233% (inactive) in [4] and -7.98% (inactive) in experiment [9]. For the same molecule, the nuclei count in experiment [2] was 149%. Moreover, the z-score in [3] (setting [10]) amounted to 0.143; in experiment [3] (setting [11]), 0.853; in [3] (setting [12]), 0.307. Moreover, the fluorescence slope in [5] is -0.486 (inactive); in [7] it was 0.00414 (inactive). Besides, the NADPH fluorescence slope in [6] was -8.5e-05 (inactive). Also, the molecule was classed as inactive in experiment [8].

In the case of `Cc1cc(=O)n2[nH]c(N3C(=O)CCC3=O)nc2n1`, the cell count in experiment [1] amounted to 527. Moreover, the inhibition in experiment [1] was -1.3% (inactive); in experiment [2], 47.3% (inactive); in experiment [4] it was -5.95% (inactive); in experiment [9] it was 4.51% (inactive). Also, the nuclei count in experiment [2] was 172%. Besides, the z-score in experiment [3] (setting [10]) was -0.749; in [3] (setting [11]) it was -0.115; in experiment [3] (setting [12]) it was 1.44. The fluorescence slope in experiment [5] is -0.397 (inactive); in experiment [7] it was 0.00594 (inactive). Moreover, the NADPH fluorescence slope in [6] was -2.7e-05 (inactive). In addition, the molecule was called inactive in [8].

For the molecule `COc1ccc(-n2ncc3c(N4CCC(C(N)=O)CC4)ncnc32)cc1`, the cell count in experiment [1] turned out to be 602. In addition, the inhibition was -18.6% (inactive) in [1], -114% (inactive) in [2], 13.4% (inactive) in experiment [4] and -0.327% (inactive) in [9]. The same molecule returned a nuclei count in [2] of 159%. Also, the z-score is 0.0865 in experiment [3] (setting [10]), 1.24 in [3] (setting [11]) and -0.312 in experiment [3] (setting [12]). For the same molecule, the fluorescence slope in experiment [5] was -0.385 (inactive); in experiment [7], 0.00675 (inactive). Further, the NADPH fluorescence slope in experiment [6] was -6.8e-05 (inactive). For the same molecule, the result in [8] was inactive.

Regarding `CC(NC(=O)NCCCn1ccnc1)(C(F)(F)F)C(F)(F)F`, the cell count in experiment [1] was 679. Further, the inhibition was 2.1% (inactive) in experiment [1], -67.3% (inactive) in [2], -13.3% (inactive) in experiment [4] and 0.921% (inactive) in experiment [9]. In experiment [2], this molecule gave a nuclei count of 166%. The z-score in experiment [3] (setting [10]) was -0.846; in experiment [3] (setting [11]) it was -0.74; in experiment [3] (setting [12]), 0.188. Besides, the fluorescence slope was -0.438 (inactive) in experiment [5] and 0.005 (inactive) in [7]. For the same molecule, the NADPH fluorescence slope in experiment [6] is -5.8e-05 (inactive). Moreover, the molecule was classed as inactive in experiment [8].

With `Cc1cc2nncn2c(Cc2ccccc2)n1`, in experiment [1], the cell count is 407. The inhibition in experiment [1] is -7.4% (inactive); in experiment [2] it was -152% (inactive); in [4], -6.59% (inactive); in [9] it was -3.56% (inactive). In experiment [2], this molecule yielded a nuclei count of 183%. In addition, the figures for the z-score in experiment [3] (setting [10]), in experiment [3] (setting [11]) and in experiment [3] (setting [12]) were -1.1, 0.267 and 0.816, respectively. Moreover, the values for the fluorescence slope in [5] and in experiment [7] were -0.428 (inactive) and 0.00485 (inactive), respectively. Moreover, the NADPH fluorescence slope in experiment [6] was -0.000108 (inactive). In [8], the outcome was inactive.

`COC(=O)c1ccccc1OCc1cccc(C)n1`: the cell count in [1] was found to be 642. The inhibition was -3.5% (inactive) in experiment [1], -85% (inactive) in experiment [2], 1.9e-07% (inactive) in [4] and -11.3% (inactive) in [9]. This molecule also showed a nuclei count in [2] of 138%. Also, the values for the z-score in experiment [3] (setting [10]), in experiment [3] (setting [11]) and in [3] (setting [12]) were 0.411, 0.832 and -0.721, respectively. For the same molecule, the fluorescence slope in experiment [5] was -0.495 (inactive); in experiment [7], 0.00518 (inactive). Also, the NADPH fluorescence slope in experiment [6] is -3.1e-05 (inactive). Moreover, the molecule was classed as inactive in [8].

Consider `COC(=O)NC(Nc1sc2c(c1C(N)=O)CCCC2)(C(=O)OC)C(F)(F)F` (centres undefined), for which, in experiment [1], the cell count worked out at 713. Further, the inhibition in experiment [1] is 11.7% (inactive); in experiment [2] it was -59.3% (inactive); in [4], -11.4% (inactive); in [9], -3.75% (inactive). Also, in experiment [2], the nuclei count is 147%. Besides, the z-score was 0.143 in experiment [3] (setting [10]), -0.0847 in experiment [3] (setting [11]) and -0.638 in experiment [3] (setting [12]). The fluorescence slope was -0.431 (inactive) in experiment [5] and 0.00518 (inactive) in experiment [7]. In experiment [6], the NADPH fluorescence slope is -7.5e-05 (inactive). The molecule was classed as inactive in experiment [8].

With `COc1ccc(N2CCN(c3oc(COc4ccc(Cl)cc4)nc3C#N)CC2)cc1`, in experiment [1], the cell count was found to be 374. In addition, the inhibition was -3.3% (inactive) in experiment [1], -61.3% (inactive) in experiment [2], 2.71% (inactive) in experiment [4] and -10.3% (inactive) in experiment [9]. Moreover, the nuclei count in experiment [2] came to 106%. Besides, the z-score stood at 1.12 in experiment [3] (setting [10]), 0.417 in experiment [3] (setting [11]) and 0.177 in experiment [3] (setting [12]). The results for the fluorescence slope in experiment [5] and in [7] were -0.46 (inactive) and 0.00414 (inactive), respectively. In addition, in experiment [6], the NADPH fluorescence slope is -7e-05 (inactive). The molecule was called inactive in [8].

As for `O=C(C1=C(O)C(=O)N(CCCN2CCOCC2)C1c1ccccn1)c1cc2ccccc2o1` (centres undefined), the cell count in [1] was 558. Also, the inhibition is -4.5% (inactive) in experiment [1], 55.2% (inactive) in experiment [2], 12.7% (inactive) in experiment [4] and 23.5% (inactive) in experiment [9]. In experiment [2], this molecule came in with a nuclei count of 95.5%. The z-score was 0.823 in experiment [3] (setting [10]), 0.459 in experiment [3] (setting [11]) and -0.11 in experiment [3] (setting [12]). Moreover, the fluorescence slope in [5] is -0.441 (inactive); in experiment [7], 0.0054 (inactive). For the same molecule, the NADPH fluorescence slope in [6] is -0.000374 (active). The call in [8] was inactive.

Consider `CN(C)CCOC(=O)Cc1ccc(Cl)cc1`, for which the cell count in experiment [1] came out at 622. For the same molecule, the inhibition in experiment [1] is -6.2% (inactive); in experiment [2], -90.8% (inactive); in experiment [4], 12.8% (inactive); in [9] it was 35.4% (inactive). In experiment [2], this molecule had a nuclei count of 83.6%. The z-score in experiment [3] (setting [10]) is 1.56; in [3] (setting [11]) it was -0.995; in experiment [3] (setting [12]) it was -0.341. Further, the fluorescence slope was -0.539 (inactive) in experiment [5] and 0.00854 (inactive) in [7]. Also, in [6], the NADPH fluorescence slope is -4.8e-05 (inactive). Besides, the molecule was called inactive in experiment [8].

Take `CCCc1cc(=O)oc2c(C)c(O)c(CN3CCCCC3)cc12`: the cell count in experiment [1] stood at 657. Moreover, the inhibition in [1] is -2.4% (inactive); in experiment [2] it was -23.3% (inactive); in [4], 1.04% (inactive); in [9], 0.97% (inactive). The molecule further registered a nuclei count in [2] of 157%. The z-score is -0.426 in experiment [3] (setting [10]), -0.355 in experiment [3] (setting [11]) and 0.314 in [3] (setting [12]). Moreover, the figures for the fluorescence slope in experiment [5] and in [7] were -0.00538 (inactive) and 0.00467 (inactive), respectively. Besides, the NADPH fluorescence slope in [6] was -1.8e-06 (inactive). In experiment [8], the outcome was inactive.

On to `CCCSc1nnc(NC(=O)Nc2ccc(F)cc2)s1`, for which, in [1], the cell count was 660. Further, the inhibition in [1] is -13.9% (inactive); in [2], -24% (inactive); in experiment [4], 20.2% (inactive); in experiment [9] it was 6.75% (inactive). The nuclei count in experiment [2] was determined as 182%. The z-score in [3] (setting [10]) is 0.28; in experiment [3] (setting [11]), -1.17; in [3] (setting [12]), -0.511. The fluorescence slope in experiment [5] was -0.488 (inactive); in [7] it was 0.00807 (inactive). The NADPH fluorescence slope in experiment [6] is -6.8e-05 (inactive). Also, the result in experiment [8] was inactive.

These data come from PubChem BioAssay.
